MrgX1 agonist = activates human MrgX1 receptor signaling; Q96LB2; MrgX1-HEK293 cells, Fluo-4 calcium fluorescence, agonist mode; hits give high values; B-score at 10 µM; 0.44% of 310,000 active;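 active = calcium response B-score plate-corrected fluorescence ratio at least 3 library SD, with starting fluorescence B-score inside 5 SD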
Target sequence (Q96LB2 whole entry, looked up): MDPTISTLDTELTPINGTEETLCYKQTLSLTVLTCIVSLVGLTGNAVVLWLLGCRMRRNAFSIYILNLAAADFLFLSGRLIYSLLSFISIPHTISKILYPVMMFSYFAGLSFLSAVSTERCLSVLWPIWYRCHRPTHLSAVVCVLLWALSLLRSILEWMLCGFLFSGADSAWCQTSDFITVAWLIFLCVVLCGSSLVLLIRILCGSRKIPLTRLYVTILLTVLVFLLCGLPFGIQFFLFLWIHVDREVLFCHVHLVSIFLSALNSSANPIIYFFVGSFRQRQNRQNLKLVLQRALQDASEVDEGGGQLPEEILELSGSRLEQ
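Test system: HEK293 cells stably expressing human MrgX1 receptor; Input: fifteen thousand cells per well; Dosing: compound delivered in addition one of three; Schedule: overnight seeding, then 1 h dark dye loading; Technique: Fluo-4 NW calcium fluorescence; Measure: B-scored fluorescence response ratio; Controls: positive and negative controls per plate.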
MrgX1 antagonist = human MrgX1 receptor antagonism, primary screen. Q96LB2. MRGX1-HEK293 calcium flux, Fluo-4, BAM8-22 antagonism; hits give low values. B-score at 10 µM. 1.3% of 310,000 active;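 active = calcium-response B-score plate-corrected more than 3 library SD below zero, starting fluorescence within 5 deviations, no agonist response on first addition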;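 also: peak minus trough fluorescence over baseline after final BAM8-22 challenge near maximal dose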
MrgX1 PAM = allosterically activates human MrgX1 receptor signaling; MrgX1-HEK293, Fluo-4 calcium flux, FDSS; hits give high values; B-score at 10 µM; 0.63% of 310,000 active; AID 588675;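 active = plate-corrected calcium response at least 3 library SD above typical, normal starting fluorescence, not activating the receptor alone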;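 also: compound read alongside a low EC10 to EC30 dose of BAM8-22 agonist; peak minus trough fluorescence over baseline measured at the second addition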
RGS4 pot = potentiators or activators of RGS4; HEK293 M3R/inducible RGS4, carbachol calcium flux Fluo4; hits give low values; B-score at 10 µM; 0.92% of 310,000 active;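 active = B-score of the integrated calcium signal more than 4 SD below the library mean, with starting fluorescence not abnormally high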;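 also: negative B-score means reduced calcium response which marks RGS4 activation or potentiation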
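Detection: kinetic calcium fluorescence imaging with Fluo4-AM dye, 2 µM / Material: HEK293 cells with stable M3R and inducible RGS4 / Schedule: recording 10 s baseline at 1 Hz, 100 s post-agonist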
RGS4 inh = human RGS4 inhibition. P49798. HEK293 M3R/RGS4 inducible, Fluo-4 calcium flux; hits give high values; triggered by carbachol at its EC20. B-score at 10 µM. 0.45% of 310,000 active;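 active = B-score, a plate-corrected calcium signal, over three deviations above library mean, with baseline fluorescence within five deviations of library mean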;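 also: RGS4 expression induced by doxycycline in cells with stable M3 receptor; B-score is computed from the integrated fluorescence ratio over baseline after carbachol; higher B-score means a larger calcium signal and so more RGS4 inhibition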
Target sequence (P49798 whole entry, looked up): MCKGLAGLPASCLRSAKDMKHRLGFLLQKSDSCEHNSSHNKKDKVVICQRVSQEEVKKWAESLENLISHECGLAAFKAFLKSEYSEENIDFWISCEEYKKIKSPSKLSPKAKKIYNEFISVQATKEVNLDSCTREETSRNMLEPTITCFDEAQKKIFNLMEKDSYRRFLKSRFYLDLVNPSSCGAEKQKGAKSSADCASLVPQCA
MrgX1 antag conf = confirmation of human MrgX1 receptor antagonists; MrgX1-HEK293, BAM8-22 calcium flux, Fluo-4; hits give low values; shares compounds with MrgX1 antagonist; remaining BAM8-22 calcium response % of control (hits give low values), % at 10 µM; AID 602420; 19% of 2,300 active;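 active = remaining agonist calcium response no higher than 100% minus 3 SD of agonist-only control wells, with starting fluorescence near control levels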;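 also: agonist BAM8-22 given at a near maximal EC90 to ECmax level; peak minus minimum fluorescence divided by baseline after agonist addition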
HEK293 Ca flux = activity in parental HEK293 cells lacking MrgX1; Fluo-4 calcium fluorescence, FDSS; shares compounds with MrgX1 antagonist; AID 624111; 2% of 4,000 active; fluorescence ratio F(max-min)/F0 at 10 µM;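 active = duplicate-averaged calcium fluorescence ratio at least three times the standard deviation of buffer wells, a nonspecific response in parental cells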
HEK293 Ca counter = counter-screen for MrgX1 allosteric activators: effect in parental HEK293 cells. shares compounds with MrgX1 antagonist. parental HEK293 calcium flux, Fluo-4 fluorescence ratio; hits give high values. fluorescence ratio F(max-min)/F0 at 10 µM. 0.4% of 4,000 active. AID 624114;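 active = calcium fluorescence ratio, averaged over duplicates, at least 3 SD of the buffer-well ratio, meaning a nonspecific response in receptor-free cells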;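 also: untransfected parental HEK293 lacking MrgX1 used as counterscreen for MrgX1 allosteric activators; fluorescence change taken during the second addition on a kinetic imager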
HEK293 Ca cntr2 = activity in parental HEK293 cells lacking MrgX1 receptor; shares compounds with MrgX1 antagonist; Fluo-4 calcium fluorescence (FDSS); hits give high values; fluorescence ratio F(max-min)/F0 at 10 µM; 8.7% of 4,000 active;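 active = calcium fluorescence ratio at least three times the spread of buffer wells, meaning a non-specific response in parental cells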
Starred values were filed as active, the others as inactive. Shown are actives, neighbours in structure and some others; about 3.5% of the full set was active somewhere.

`CCn1ncc(Br)c1C(=O)Nc1sc2c(c1C(=O)OC)CCC2` gave MrgX1 agonist inactive, MrgX1 antagonist inactive, MrgX1 PAM inactive, RGS4 pot inactive and RGS4 inh inactive.
COCCn1nnnc1C(c1ccc(OC)cc1)N1CCN(c2ccccc2F)CC1 (stereo not given) was read as MrgX1 agonist inactive, MrgX1 antagonist -5.7*, MrgX1 PAM inactive, RGS4 pot inactive, RGS4 inh inactive, MrgX1 antag conf inactive, HEK293 Ca flux inactive, HEK293 Ca counter inactive and HEK293 Ca cntr2 inactive.
Screening COC(=O)c1ccc(C2C(C(=O)c3cc4ccccc4o3)=C(O)C(=O)N2c2cc(C)on2)cc1 (stereo not given) returned MrgX1 agonist inactive, MrgX1 antagonist -5.2*, MrgX1 PAM inactive, RGS4 pot inactive, RGS4 inh inactive, MrgX1 antag conf 82%*, HEK293 Ca flux inactive, HEK293 Ca counter inactive and HEK293 Ca cntr2 inactive.
`COc1cccc(C(=O)Nc2nnc(-c3ccc(F)cc3)o2)c1` gave MrgX1 agonist inactive, MrgX1 antagonist inactive, MrgX1 PAM inactive, RGS4 pot inactive and RGS4 inh inactive.
For COc1cccc(C(=O)Nc2cccc(-c3nnc(-c4ccco4)o3)c2)c1 the results were MrgX1 agonist inactive, MrgX1 antagonist -5.5*, MrgX1 PAM inactive, RGS4 pot inactive, RGS4 inh inactive, MrgX1 antag conf 60%*, HEK293 Ca flux inactive, HEK293 Ca counter inactive and HEK293 Ca cntr2 inactive.
For CCOC(=O)c1c(NC(=O)c2c(Br)cnn2CC)sc(C)c1C the results were MrgX1 agonist inactive, MrgX1 antagonist -7.1*, MrgX1 PAM inactive, RGS4 pot inactive, RGS4 inh inactive, MrgX1 antag conf inactive, HEK293 Ca flux inactive, HEK293 Ca counter inactive and HEK293 Ca cntr2 inactive.
Screening Cc1ccc(NC(=S)NCCc2ccc(F)cc2)c(C)c1 returned MrgX1 agonist inactive, MrgX1 antagonist -6.2*, MrgX1 PAM inactive, RGS4 pot inactive, RGS4 inh inactive, MrgX1 antag conf inactive, HEK293 Ca flux inactive, HEK293 Ca counter inactive and HEK293 Ca cntr2 inactive.
Screening Cc1cc(/C=N\NC(=O)CC(=O)NC2CCCCC2)c(C)n1-c1ccc(Cl)c(Cl)c1 returned MrgX1 agonist inactive, MrgX1 antagonist inactive, MrgX1 PAM inactive, RGS4 pot inactive and RGS4 inh inactive.
CCCCS(=O)(=O)/C=C\C1C2C=CC(C2)C1S(=O)(=O)CCCC (stereo not given) was read as MrgX1 agonist inactive, MrgX1 antagonist inactive, MrgX1 PAM inactive, RGS4 pot inactive and RGS4 inh inactive.
`COc1ccc(CC(=O)NC(C)c2ccc(S(N)(=O)=O)cc2)cc1S(=O)(=O)N1CCOCC1` (stereo not given) gave MrgX1 agonist inactive, MrgX1 antagonist -9.3*, MrgX1 PAM inactive, RGS4 pot inactive, RGS4 inh inactive, MrgX1 antag conf inactive, HEK293 Ca flux inactive, HEK293 Ca counter inactive and HEK293 Ca cntr2 inactive.
CCOc1cnc(-c2ccc(OC)cc2)o1 was read as MrgX1 agonist inactive, MrgX1 antagonist -4.6*, MrgX1 PAM inactive, RGS4 pot inactive, RGS4 inh inactive, MrgX1 antag conf inactive, HEK293 Ca flux inactive, HEK293 Ca counter inactive and HEK293 Ca cntr2 inactive.
O=C(Cn1ccc2ccccc2c1=O)NCC(=O)Nc1ccc(F)cc1F was read as MrgX1 agonist inactive, MrgX1 antagonist inactive, MrgX1 PAM inactive, RGS4 pot inactive and RGS4 inh inactive.
`CCCn1c(N)c(N(CCOC)C(=O)c2cc3c(s2)CCCCC3)c(=O)[nH]c1=O` gave MrgX1 agonist inactive, MrgX1 antagonist inactive, MrgX1 PAM inactive, RGS4 pot inactive and RGS4 inh inactive.
Screening O=C(c1cc(-c2ccccc2Cl)nc2ccccc12)N1CCC1 returned MrgX1 agonist inactive, MrgX1 antagonist inactive, MrgX1 PAM inactive, RGS4 pot inactive and RGS4 inh inactive.
`CCC(NC(=O)c1ccccc1NC(=O)c1ccco1)C(=O)O` (stereo not given) gave MrgX1 agonist inactive, MrgX1 antagonist -7.6*, MrgX1 PAM inactive, RGS4 pot inactive, RGS4 inh inactive, MrgX1 antag conf inactive, HEK293 Ca flux inactive, HEK293 Ca counter inactive and HEK293 Ca cntr2 inactive.
Screening CCOc1ccccc1NC(=O)c1cc(Cl)ccc1NC(=O)c1ccco1 returned MrgX1 agonist inactive, MrgX1 antagonist -5.2*, MrgX1 PAM inactive, RGS4 pot inactive, RGS4 inh inactive, MrgX1 antag conf inactive, HEK293 Ca flux inactive, HEK293 Ca counter inactive and HEK293 Ca cntr2 inactive.
Screening CCN(CC)S(=O)(=O)c1ccc(NC(=O)Nc2cccc(C(F)(F)F)c2)cc1 returned MrgX1 agonist inactive, MrgX1 antagonist -5.8*, MrgX1 PAM inactive, RGS4 pot inactive, RGS4 inh inactive, MrgX1 antag conf 64%*, HEK293 Ca flux inactive, HEK293 Ca counter inactive and HEK293 Ca cntr2 inactive.
Screening CC1=CSC2=NS(=O)(=O)CCN12 returned MrgX1 agonist inactive, MrgX1 antagonist inactive, MrgX1 PAM inactive, RGS4 pot inactive and RGS4 inh inactive.
Screening CCC(CC)C(=O)c1c[nH]c(C(=O)N2CCN(c3ccc(OC)cc3)CC2)c1 returned MrgX1 agonist inactive, MrgX1 antagonist inactive, MrgX1 PAM inactive, RGS4 pot inactive and RGS4 inh inactive.
Cc1cc(NC(=O)c2ccc(N3C(=O)CCC3=O)cc2)no1 was read as MrgX1 agonist inactive, MrgX1 antagonist -5.3*, MrgX1 PAM inactive, RGS4 pot inactive, RGS4 inh inactive, MrgX1 antag conf inactive, HEK293 Ca flux inactive, HEK293 Ca counter inactive and HEK293 Ca cntr2 inactive.
CCc1nc2sc3c(c2c(=O)n1CCO)CCC3 was read as MrgX1 agonist inactive, MrgX1 antagonist inactive, MrgX1 PAM inactive, RGS4 pot inactive and RGS4 inh inactive.
For Cc1c(C(=O)NCC2CCCO2)oc2ccc(S(=O)(=O)N3CCCCC3)cc12 (stereo not given) the results were MrgX1 agonist inactive, MrgX1 antagonist -7.2*, MrgX1 PAM inactive, RGS4 pot inactive, RGS4 inh inactive, MrgX1 antag conf 84%*, HEK293 Ca flux inactive, HEK293 Ca counter inactive and HEK293 Ca cntr2 inactive.

High-throughput results (PubChem BioAssay)
